Data published in ChEMBL document CHEMBL5705905, “Pharmacological targeting of kinases MST1 and MST2 augments tissue repair and regeneration” (Sci Transl Med, 2016).
Active and inactive are the calls of the source. The calls are words filed in the database; no cut-off is given here.

Assays:
Mus musculus = assay: Protection against human hepatocyte transplanted FRG mouse assessed as Fah-deficient hepatocyte survival at 1 mg/kg, ip administrated once a daily for 28 days by H&E staining based immunohistochemical analysis; format: functional, organism-based; settings: Liver, time 28.0 day
[1] = target: Serine/threonine-protein kinase 38 (Homo sapiens) (UniProt Q15208); assay: Inhibition of NDR1 (unknown origin) assessed as remaining activity at 1 uM by Kinome scan method relative to control
[2] = target: Cyclin-dependent kinase 9 (Homo sapiens) (UniProt P50750); assay: Inhibition of CDK9 (unknown origin) assessed as remaining activity at 1 uM by Kinome scan method relative to control
Outline: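 Active-site-dependent competition-binding profiling (KINOMEscan) at 1 μM against a 468-kinase panel; compound supplied from a 10 mM DMSO stock. Read-out is ctrl% = (test signal − positive control signal)/(negative control signal − positive control signal) × 100. DMSO is the negative control (100%) and a control compound the positive control (0%). Lower ctrl% means tighter binding.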

[3] = target: Ribosomal protein S6 kinase alpha-3 (Homo sapiens) (UniProt P51812); assay: Inhibition of C-terminal kinase domain RSK2 (unknown origin) assessed as remaining activity at 1 uM by Kinome scan method relative to control
Outline: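 Active-site-dependent competition-binding (KINOMEscan) panel of 468 kinases, test compound at 1 μM (from a 10 mM DMSO stock). Read-out is ctrl% = (test signal − positive control signal)/(negative control signal − positive control signal) × 100. DMSO is the negative control (100%) and a control compound is the positive control (0%). Lower ctrl% means tighter binding.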

[4] = target: Protein kinase C eta type (Homo sapiens) (UniProt P24723); assay: Inhibition of PRKCH (unknown origin) assessed as remaining activity at 1 uM by Kinome scan method relative to control
[5] = target: Serine/threonine-protein kinase Sgk3 (Homo sapiens) (UniProt Q96BR1); assay: Inhibition of SGK3 (unknown origin) assessed as remaining activity at 1 uM by Kinome scan method relative to control
[6] = target: Non-receptor tyrosine-protein kinase TYK2 (Homo sapiens, UniProt P29597); assay: Binding affinity to TYK2 JH1domain-catalytic (unknown origin) assessed as dissociation constant
Homo sapiens [7] = species: Homo sapiens; assay: Inhibition of recombinant His-tagged full-length MST1 Y101F/D109A mutant (unknown origin) expressing in Escherichia coli assessed as GST-tagged MOB1 phosphorylation level at 0.01 to 1 uM incubated for 15 min by immunoblot analysis; settings: dose 0.01-1 µM
[8] = target: Platelet-derived growth factor receptor alpha (Homo sapiens) (UniProt P16234); assay: Inhibition of PDGFRalpha (unknown origin) assessed as remaining activity at 1 uM by Kinome scan method relative to control
Outline: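 KINOMEscan active-site competition binding assay at 1 μM against 468 kinases. Ctrl% = (test − positive control)/(negative control DMSO − positive control) × 100; lower values mean tighter binding.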

[9] = Acute toxicity in wild-type mouse assessed as CK19-positive cells at 1 mg/kg,ip administrated daily for 2 months and after 2 weeks drug withdrawal by H and E staining based immunohistochemical analysis; format: organism-based; settings: in vivo, 1460 h
Outline: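 Wild-type mice dosed 1 mg/kg i.p. daily for 2 months (vehicle 0.1% citric acid aqueous solution with 20% Kolliphor HS 15), or dosed and then withdrawn 2 weeks. Liver sections given H&E and IHC for CK19 and BrdU; positive cells counted, n = 3; means ± SD, Student's t test.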

HepG2 = assay: Induction of apoptosis in human HepG2 cells assessed as viable cells at 3 uM by annexinV staining (Rvb =95.0 %); format: functional; settings: read-out: Activity
[10] = target: T1, Serine/threonine-protein kinase 24 (Homo sapiens, UniProt Q9Y6E0); assay: Binding affinity to MST3 (unknown origin) assessed as dissociation constant
Target sequence in this assay (Q9Y6E0 whole entry): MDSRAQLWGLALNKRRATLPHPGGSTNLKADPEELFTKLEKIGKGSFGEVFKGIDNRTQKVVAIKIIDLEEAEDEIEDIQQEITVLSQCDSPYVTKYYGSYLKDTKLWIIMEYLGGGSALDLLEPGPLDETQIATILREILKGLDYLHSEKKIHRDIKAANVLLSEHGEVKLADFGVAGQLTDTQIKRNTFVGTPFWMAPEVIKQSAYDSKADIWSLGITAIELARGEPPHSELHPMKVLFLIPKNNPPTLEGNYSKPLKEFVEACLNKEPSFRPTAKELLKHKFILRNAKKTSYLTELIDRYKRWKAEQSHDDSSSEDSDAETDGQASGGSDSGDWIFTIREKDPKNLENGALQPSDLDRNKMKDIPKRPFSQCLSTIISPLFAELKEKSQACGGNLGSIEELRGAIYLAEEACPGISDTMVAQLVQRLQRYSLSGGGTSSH

[11] = target: Maternal embryonic leucine zipper kinase (Homo sapiens) (UniProt Q14680); assay: Inhibition of MELK (unknown origin) assessed as remaining activity at 1 uM by Kinome scan method relative to control
[12] = target: Cyclin-dependent kinase 19 (Homo sapiens) (UniProt Q9BWU1); assay: Inhibition of CDK11 (unknown origin) assessed as remaining activity at 1 uM by Kinome scan method relative to control
Outline: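 KINOMEscan active-site-dependent competition-binding panel of 468 kinases, compound at 1 μM from a DMSO stock. Result reported as ctrl% = (test signal − positive control signal)/(negative control signal − positive control signal) × 100. The negative control is DMSO (100%) and the positive control is a control compound (0%). Lower ctrl% means tighter binding.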

[13] = target: Serine/threonine-protein kinase DCLK1 (Homo sapiens, UniProt O15075); assay: Inhibition of DCAMKL1 (unknown origin) in presence of ATP by enzymatic assay
[14] = tested on: Epidermal growth factor receptor (Homo sapiens), P00533 [UNDEFINED MUTATION]; assay: Inhibition of EGFR S752-I759del mutant (unknown origin) assessed as remaining activity at 1 uM by Kinome scan method relative to control
[15] = target: Serine/threonine-protein kinase TAO3 (Homo sapiens, UniProt Q9H2K8); assay: Binding affinity to TAOK3 (unknown origin) assessed as dissociation constant
[16] = target: Serine/threonine-protein kinase WNK4 (Homo sapiens) (UniProt Q96J92); assay: Inhibition of WNK4 (unknown origin) assessed as remaining activity at 1 uM by Kinome scan method relative to control
[17] = target: Serine/threonine-protein kinase 3 (Homo sapiens, UniProt Q13188, Y101F)
[18] = target: T1, Serine/threonine-protein kinase 24; assay: Inhibition of MST3 (unknown origin) assessed as remaining activity at 1 uM by Kinome scan method relative to control
Target sequence in this assay (Q9Y6E0 whole entry, looked up): as the sequence (Q9Y6E0 whole entry) above

[19] = target: MAP kinase-activated protein kinase 5 (Homo sapiens) (UniProt Q8IW41); assay: Inhibition of MAPKAPK5 (unknown origin) assessed as remaining activity at 1 uM by Kinome scan method relative to control
[20] = tested on: Receptor-type tyrosine-protein kinase FLT3 (Homo sapiens), P36888 [N841I]; assay: Inhibition of FLT3 N841I mutant (unknown origin) assessed as remaining activity at 1 uM by Kinome scan method relative to control
[21] = target: Serine/threonine-protein kinase DCLK2 (Homo sapiens) (UniProt Q8N568); assay: Inhibition of DCAMKL2 (unknown origin) assessed as remaining activity at 1 uM by Kinome scan method relative to control
Homo sapiens [22] = species: Homo sapiens; assay: Inhibition of recombinant His-tagged full-length MST1 D109A mutant (unknown origin) expressing in Escherichia coli assessed as GST-tagged MOB1 phosphorylation level at 0.01 to 1 uM incubated for 15 min by immunoblot analysis; settings: dose 0.01-1 µM
[23] = target: Serine/threonine-protein kinase D1 (Homo sapiens) (UniProt Q15139); assay: Inhibition of PRKD1 (unknown origin) assessed as remaining activity at 1 uM by Kinome scan method relative to control
[24] = tested on: Mast/stem cell growth factor receptor Kit (Homo sapiens), P10721 [V559D,V654A]; assay: Inhibition of KIT V559D/V654A mutant (unknown origin) assessed as remaining activity at 1 uM by Kinome scan method relative to control

Sequence of Serine/threonine-protein kinase DCLK2 (Homo sapiens) (Q8N568 whole entry): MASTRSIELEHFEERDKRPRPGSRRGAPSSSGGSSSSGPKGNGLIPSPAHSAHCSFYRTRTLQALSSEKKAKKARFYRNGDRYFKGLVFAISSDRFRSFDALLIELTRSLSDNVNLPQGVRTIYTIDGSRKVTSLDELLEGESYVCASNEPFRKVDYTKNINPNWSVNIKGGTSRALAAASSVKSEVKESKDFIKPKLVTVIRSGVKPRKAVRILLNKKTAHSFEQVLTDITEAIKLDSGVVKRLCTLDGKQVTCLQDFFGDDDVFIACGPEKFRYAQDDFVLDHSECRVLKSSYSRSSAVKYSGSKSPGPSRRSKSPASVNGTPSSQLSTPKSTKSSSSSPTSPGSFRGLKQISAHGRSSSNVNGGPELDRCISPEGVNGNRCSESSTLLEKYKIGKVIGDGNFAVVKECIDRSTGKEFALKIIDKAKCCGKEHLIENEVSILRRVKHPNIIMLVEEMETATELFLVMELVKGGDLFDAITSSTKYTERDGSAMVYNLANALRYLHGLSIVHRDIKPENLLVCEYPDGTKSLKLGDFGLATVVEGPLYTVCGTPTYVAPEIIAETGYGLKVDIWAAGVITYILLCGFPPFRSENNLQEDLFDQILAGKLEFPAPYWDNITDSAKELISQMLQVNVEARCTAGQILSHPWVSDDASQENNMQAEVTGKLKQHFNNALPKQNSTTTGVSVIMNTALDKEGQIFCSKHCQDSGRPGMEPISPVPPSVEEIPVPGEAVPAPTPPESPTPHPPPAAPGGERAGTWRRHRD
Sequence of Serine/threonine-protein kinase TAO3 (Q9H2K8 whole entry): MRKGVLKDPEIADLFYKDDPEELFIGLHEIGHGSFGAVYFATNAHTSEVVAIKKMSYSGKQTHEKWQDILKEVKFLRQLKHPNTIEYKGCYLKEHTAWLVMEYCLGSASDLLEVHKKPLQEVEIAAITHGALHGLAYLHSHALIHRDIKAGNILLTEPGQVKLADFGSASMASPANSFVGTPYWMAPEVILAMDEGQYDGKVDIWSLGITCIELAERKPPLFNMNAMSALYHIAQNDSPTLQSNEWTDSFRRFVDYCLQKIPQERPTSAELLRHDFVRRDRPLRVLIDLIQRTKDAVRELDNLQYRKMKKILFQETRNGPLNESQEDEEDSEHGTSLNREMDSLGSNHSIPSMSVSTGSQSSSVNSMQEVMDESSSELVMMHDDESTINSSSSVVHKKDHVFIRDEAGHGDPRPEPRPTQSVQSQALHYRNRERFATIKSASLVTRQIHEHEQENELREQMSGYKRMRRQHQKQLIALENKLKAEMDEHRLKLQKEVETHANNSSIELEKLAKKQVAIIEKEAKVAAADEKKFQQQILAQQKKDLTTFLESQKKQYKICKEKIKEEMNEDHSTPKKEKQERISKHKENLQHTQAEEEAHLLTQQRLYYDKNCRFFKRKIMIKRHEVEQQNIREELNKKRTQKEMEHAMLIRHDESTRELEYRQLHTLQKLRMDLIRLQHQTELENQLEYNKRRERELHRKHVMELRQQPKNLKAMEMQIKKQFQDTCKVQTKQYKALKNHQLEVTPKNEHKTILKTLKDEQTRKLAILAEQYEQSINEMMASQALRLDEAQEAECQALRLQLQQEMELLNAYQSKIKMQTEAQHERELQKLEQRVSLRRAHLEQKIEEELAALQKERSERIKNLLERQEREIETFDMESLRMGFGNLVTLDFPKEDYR
Sequence of Serine/threonine-protein kinase 3 (Q13188 whole entry Y101F): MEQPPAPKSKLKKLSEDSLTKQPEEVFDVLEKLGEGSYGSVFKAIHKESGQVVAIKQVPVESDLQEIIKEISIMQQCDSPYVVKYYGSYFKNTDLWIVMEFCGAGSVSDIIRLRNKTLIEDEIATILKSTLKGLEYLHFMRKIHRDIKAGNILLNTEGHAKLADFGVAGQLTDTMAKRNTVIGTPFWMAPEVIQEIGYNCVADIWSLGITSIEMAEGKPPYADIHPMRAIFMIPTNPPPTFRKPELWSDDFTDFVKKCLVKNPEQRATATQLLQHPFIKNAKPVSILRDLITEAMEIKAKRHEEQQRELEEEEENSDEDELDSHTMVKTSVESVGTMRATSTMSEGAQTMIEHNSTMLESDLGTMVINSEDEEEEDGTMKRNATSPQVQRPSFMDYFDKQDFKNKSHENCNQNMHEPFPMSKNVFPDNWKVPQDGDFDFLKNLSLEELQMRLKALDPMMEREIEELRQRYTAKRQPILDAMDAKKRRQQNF
Sequence of Cyclin-dependent kinase 19 (Homo sapiens) (Q9BWU1 whole entry): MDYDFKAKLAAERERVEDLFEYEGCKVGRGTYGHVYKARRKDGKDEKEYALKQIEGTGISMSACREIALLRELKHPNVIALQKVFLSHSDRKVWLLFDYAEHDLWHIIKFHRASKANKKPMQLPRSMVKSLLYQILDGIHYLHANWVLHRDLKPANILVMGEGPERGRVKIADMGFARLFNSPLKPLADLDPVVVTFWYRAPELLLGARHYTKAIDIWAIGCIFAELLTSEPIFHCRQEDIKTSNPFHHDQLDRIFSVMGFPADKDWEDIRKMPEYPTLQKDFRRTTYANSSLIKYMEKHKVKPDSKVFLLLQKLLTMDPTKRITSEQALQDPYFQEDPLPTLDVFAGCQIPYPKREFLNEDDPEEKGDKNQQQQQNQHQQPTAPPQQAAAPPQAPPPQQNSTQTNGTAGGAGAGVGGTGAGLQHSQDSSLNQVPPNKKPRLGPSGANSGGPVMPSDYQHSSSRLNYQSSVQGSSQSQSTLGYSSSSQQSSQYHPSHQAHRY
Sequence of Serine/threonine-protein kinase WNK4 (Homo sapiens) (Q96J92 whole entry): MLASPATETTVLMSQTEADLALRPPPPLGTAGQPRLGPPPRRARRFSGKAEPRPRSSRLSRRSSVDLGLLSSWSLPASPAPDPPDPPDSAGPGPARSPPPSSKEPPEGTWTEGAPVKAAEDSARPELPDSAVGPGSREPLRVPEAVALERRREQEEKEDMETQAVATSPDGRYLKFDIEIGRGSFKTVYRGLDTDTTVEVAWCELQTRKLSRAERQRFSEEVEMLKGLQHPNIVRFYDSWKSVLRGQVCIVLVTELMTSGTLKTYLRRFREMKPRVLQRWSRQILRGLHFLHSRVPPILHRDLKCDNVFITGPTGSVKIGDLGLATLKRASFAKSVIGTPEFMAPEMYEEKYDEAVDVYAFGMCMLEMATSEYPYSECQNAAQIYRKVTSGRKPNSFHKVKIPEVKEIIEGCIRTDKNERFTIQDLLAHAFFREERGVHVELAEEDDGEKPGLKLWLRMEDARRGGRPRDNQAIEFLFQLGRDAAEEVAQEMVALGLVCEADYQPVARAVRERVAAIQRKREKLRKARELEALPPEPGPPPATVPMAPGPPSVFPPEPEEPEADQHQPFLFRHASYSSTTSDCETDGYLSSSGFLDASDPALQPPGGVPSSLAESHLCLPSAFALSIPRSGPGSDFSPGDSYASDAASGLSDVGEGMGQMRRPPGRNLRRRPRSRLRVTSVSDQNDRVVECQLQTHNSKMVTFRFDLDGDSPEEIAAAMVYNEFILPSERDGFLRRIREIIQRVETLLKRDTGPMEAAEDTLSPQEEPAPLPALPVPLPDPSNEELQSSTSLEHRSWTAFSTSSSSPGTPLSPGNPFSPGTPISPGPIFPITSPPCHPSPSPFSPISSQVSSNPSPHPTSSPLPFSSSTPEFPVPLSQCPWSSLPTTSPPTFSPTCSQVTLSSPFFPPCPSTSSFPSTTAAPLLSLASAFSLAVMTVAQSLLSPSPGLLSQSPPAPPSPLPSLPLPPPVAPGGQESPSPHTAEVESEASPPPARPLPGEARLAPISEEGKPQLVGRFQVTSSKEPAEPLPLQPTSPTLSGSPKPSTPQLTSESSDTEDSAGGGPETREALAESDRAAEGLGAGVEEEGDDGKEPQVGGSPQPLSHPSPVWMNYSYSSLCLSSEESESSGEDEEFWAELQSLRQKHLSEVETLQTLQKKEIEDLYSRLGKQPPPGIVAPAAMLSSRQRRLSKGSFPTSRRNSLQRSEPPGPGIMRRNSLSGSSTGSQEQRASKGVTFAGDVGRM
Sequence of Serine/threonine-protein kinase 38 (Homo sapiens) (Q15208 2-465 limits assumed): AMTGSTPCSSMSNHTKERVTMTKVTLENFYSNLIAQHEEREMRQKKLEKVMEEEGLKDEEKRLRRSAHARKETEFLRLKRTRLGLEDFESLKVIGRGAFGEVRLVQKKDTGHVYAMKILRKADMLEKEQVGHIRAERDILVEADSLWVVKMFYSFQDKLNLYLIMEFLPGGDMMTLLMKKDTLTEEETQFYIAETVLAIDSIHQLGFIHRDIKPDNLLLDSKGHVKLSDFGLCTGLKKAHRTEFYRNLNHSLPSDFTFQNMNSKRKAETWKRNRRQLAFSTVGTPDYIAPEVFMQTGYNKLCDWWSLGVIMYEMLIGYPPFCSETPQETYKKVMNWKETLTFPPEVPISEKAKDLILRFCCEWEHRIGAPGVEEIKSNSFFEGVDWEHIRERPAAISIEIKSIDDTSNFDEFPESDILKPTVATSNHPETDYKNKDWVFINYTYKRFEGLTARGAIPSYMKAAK

In the case of `CN1C(=O)c2sccc2N(C)c2nc(Nc3ccc(S(N)(=O)=O)cc3)ncc21`, the Activity (Mus musculus) is reported as “inactive”, the Activity [1] is reported as 62% and the Activity [2] is reported as 84%. For the same molecule, the Activity [3] was 66%, the Activity [4] was 100% and the Activity [5] was 87%. The Kd [6] was 5 nM, the inhibition (Homo sapiens [7]) was “Active” and the Activity [8] was 89%. For the same molecule, the Activity [9] was “Non-Toxic”, the viability at 3 µM (HepG2) was 95% and the Kd [10] was 18 nM. The Activity [11] was 100%, the Activity [12] was 95% and the IC50 [13] was 27.9 nM. It also gave an Activity [14] of 100%, a Kd [15] of 610 nM and an Activity [16] of 95%. It also gave an IC50 [17] of 361 nM, an Activity [18] of 0.9% and an Activity [19] of 91%. The Activity [20] was 39%, the Activity [21] was 84% and the inhibition (Homo sapiens [22]) was “Active”. The Activity [23] was 98% and the Activity [24] was 92%.
